# Data as given in ChEMBL document CHEMBL3085664, “Structure-activity relationship of imidazopyridinium analogues as antagonists of neuropeptide s receptor” (J Med Chem, 2013).
# Assays:
# [1] = target: T1, Neuropeptide S receptor (Homo sapiens, UniProt Q6W5P4); assay: Antagonist activity at neuropeptide S receptor (unknown origin) expressed in CHO cells assessed as inhibition of NPS-induced calcium mobilization after 10 mins by fluorescence assay; assay type: functional, cell-based
# T1 sequence (Q6W5P4 whole entry): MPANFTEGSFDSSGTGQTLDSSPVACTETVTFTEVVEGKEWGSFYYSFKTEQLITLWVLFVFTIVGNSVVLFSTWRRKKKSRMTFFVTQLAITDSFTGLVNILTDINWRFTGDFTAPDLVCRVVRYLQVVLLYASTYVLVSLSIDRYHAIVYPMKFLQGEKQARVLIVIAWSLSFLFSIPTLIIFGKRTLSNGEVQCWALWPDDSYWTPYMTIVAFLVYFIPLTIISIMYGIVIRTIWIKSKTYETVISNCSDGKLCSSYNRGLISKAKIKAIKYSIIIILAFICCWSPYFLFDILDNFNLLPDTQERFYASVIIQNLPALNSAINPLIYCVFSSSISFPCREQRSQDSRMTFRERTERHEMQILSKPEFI
# Summary of the method: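 CHO-NPSR cells, 2000/well in 1536-well plates, incubated overnight, then loaded with no-wash calcium dye for 1 h at 37°C. Compound in DMSO was added for 10 min. Baseline fluorescence was recorded 6 s at 1 Hz, then EC80 NPS in stimulation buffer was added and recording continued 4 min at 1 Hz on a kinetic reader. IC50 is the mean with SD of two independent experiments in duplicate.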
# [2] = target: T1, Neuropeptide S receptor; assay: Antagonist activity at neuropeptide S receptor (unknown origin) expressed in CHO cells assessed as cAMP level after 30 mins by […] assay; assay type: functional, cell-based
# Summary of the method: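 CHO cells stably expressing NPSR, 1800 cells/well in 1536-well format, seeded overnight at 37°C in medium without Geneticin. Stimulation buffer (PBS, 0.1% BSA, 0.05% Tween-20, 500µM Ro 20-1724, EC80 NPS) was added for 30 min at 37°C. cAMP was read by HTRF (d2-cAMP/cryptate anti-cAMP in lysis buffer, 30 min). IC50 is the mean with SD of two independent experiments, each run in duplicate.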
# [3] = target: T1, Neuropeptide S receptor; assay: Antagonist activity at neuropeptide S receptor (unknown origin) expressed in CHO cells assessed as inhibition of NPS-induced ERK activation after 20 mins by HTRF assay; assay type: cell-based
# [4] = target: T1, Neuropeptide S receptor; assay: Antagonist activity at neuropeptide S receptor (unknown origin) assessed as intracellular calcium level by cell based assay; assay type: functional
# Summary of the method: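 CHO cells stably expressing NPSR were seeded at 2000 cells/well and incubated overnight at 37 °C, 5% CO2. They were loaded with no-wash calcium dye for 1 h, then preincubated with compound in DMSO for 10 min. Stimulation used NPS at EC80 in PBS/0.1% BSA/0.05% Tween-20 with 500 µM Ro 20-1724. Kinetic fluorescence was read at 1 Hz: 6 s baseline, then 4 min. IC50 is the mean ± SD of two independent experiments, each in duplicate.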
# [5] = target: T2, Neuropeptide S receptor (Homo sapiens) (UniProt Q6W5P4); assay: Antagonist activity at neuropeptide S receptor (unknown origin) expressed in CHO cells assessed as inhibition of NPS-induced ERK activation at 50 uM after 20 mins by HTRF assay relative to control; assay type: cell-based
# T2 sequence (whole entry): T1 sequence (Q6W5P4 whole entry)
SMILES,IC50 ([2]; read-out: IC50) [µM],IC50 ([1]; read-out: IC50) [µM],further results
OC(c1ccccc1)(c1ccccc1)c1cnc2ccccn12,–,–,IC50 ([1]; cho): Not Active
Cc1c(P(=S)(c2ccccc2)c2ccccc2)n2ccccc2[n+]1C/C=C/c1ccc(Cl)cc1,0.12,0.0022,–
Cc1c(P(=S)(c2ccccc2)c2ccccc2)n2ccccc2[n+]1CCCCCc1ccccc1,0.71,0.013,IC50 [3]: 0.0062 µM
Cc1c(P(=S)(c2ccccc2)c2ccccc2)n2ccccc2[n+]1C/C=C/c1cccc(Br)c1,0.67,0.023,–
Cc1c(C(O)(c2ccccc2)c2ccccc2)n2ccccc2[n+]1C.O=C([O-])C(F)(F)F,–,–,IC50 ([1]; cho): Not Active
Cc1c(P(=S)(c2ccccc2)c2ccccc2)n2ccccc2[n+]1C/C=C/c1ccc(F)c(Br)c1,0.84,0.045,–
Cc1ccc(/C=C/C[n+]2c(C)c(P(=S)(c3ccccc3)c3ccccc3)n3ccccc32)cc1,0.33,0.009,–
Cc1c(P(=S)(c2ccccc2)c2ccccc2)n2ccccc2[n+]1C/C=C/c1ccc2ccccc2c1,1.3,0.064,–
Cc1c(P(=S)(c2ccccc2)c2ccccc2)n2ccccc2[n+]1C/C=C/c1ccc(C(F)(F)F)cc1,0.4,0.0045,–
Cc1c(P(=S)(c2ccccc2)c2ccccc2)n2ccccc2[n+]1CCc1ccccc1,2.1,0.073,IC50 [3]: 0.016 µM
Cc1c(P(=S)(c2ccccc2)c2ccccc2)n2ccccc2[n+]1CCCc1ccccc1,0.11,< 0.0005,–
Cn1cc(P(=S)(c2ccccc2)c2ccccc2)c2ccccc21,–,7.3,IC50 ([2]; cho): Not Active
O=C1c2ccccc2C(=O)C1(c1ccccc1)N1CCN(Cc2ccccc2)CC1,–,–,IC50 [4]: 0.027 µM
Cc1c(P(=S)(c2ccccc2)c2ccccc2)c2ccccc2n1C,–,2.8,inhibition [5]: < 50%; IC50 ([2]; cho): Not Active
Cc1c(P(=S)(c2ccccc2)c2ccccc2)n2ccccc2[n+]1C/C=C/c1ccc(F)cc1,0.071,0.0034,–
Cc1c(P(=S)(c2ccccc2)c2ccccc2)n2ccccc2[n+]1C/C=C/c1cccc(Cl)c1,0.22,0.0092,–
Cc1c(P(=S)(c2ccccc2)c2ccccc2)n2ccccc2[n+]1CCCCc1ccccc1,0.94,< 0.0005,IC50 [3]: 0.015 µM
O=C(NCc1ccccc1)N1CCN2C(=O)OC(c3ccccc3)(c3ccccc3)C2C1 (stereo unspecified),–,–,IC50 [4]: 0.026 µM
Cc1c(P(=S)(c2ccccc2)c2ccccc2)n2ccccc2[n+]1C/C=C/c1ccc(Br)cc1,0.17,0.0057,–
O=P(c1ccccc1)(c1ccccc1)c1cnc2ccccn12,–,–,IC50 ([1]; cho): Not Active
S=P(c1ccccc1)(c1ccccc1)c1cnc2ccccn12,63,4.03,inhibition [5]: < 50%
C[n+]1cc(C(O)(c2ccccc2)c2ccccc2)n2ccccc21.O=C([O-])C(F)(F)F,–,–,IC50 ([1]; cho): Not Active
COc1cccc(/C=C/C[n+]2c(C)c(P(=S)(c3ccccc3)c3ccccc3)n3ccccc32)c1,0.11,0.0032,–
c1ccc(P(c2ccccc2)c2cnc3ccccn23)cc1,–,35,IC50 ([2]; cho): Not Active
C[n+]1cc(P(=S)(c2ccccc2)c2ccccc2)n2ccccc21,39,2.5,inhibition [5]: < 50%
Cc1nc2ccccn2c1P(=S)(c1ccccc1)c1ccccc1,18,1,IC50 [3]: 0.0091 µM
Cc1c(P(=S)(c2ccccc2)c2ccccc2)n2ccccc2[n+]1C/C=C/c1ccccc1Cl,0.094,0.0034,–
Cc1c(P(=S)(c2ccccc2)c2ccccc2)n2ccccc2[n+]1Cc1ccccc1,1.3,0.032,IC50 [3]: 0.016 µM
Cc1nc2ccccn2c1P(=O)(c1ccccc1)c1ccccc1,–,27,IC50 ([2]; cho): Not Active
Cc1nc2ccccn2c1C(O)(c1ccccc1)c1ccccc1,–,–,IC50 ([1]; cho): Not Active
